Assay outcomes as filed in PubChem BioAssay.
In the library only some 29% were active in any assay of this set; here they are far more common.
CYP2C19 activ – increases human CYP2C19 enzyme activity. P33261. recombinant CYP2C19, luciferin-H EGE luminescence; stronger effect = higher value; 0 = fully inhibited enzyme, 1 = untreated enzyme. activation factor at 5 µM. 96,000 tested, under 10 active;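 active means activation factor of at least 2 at 5 µM in the primary screen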;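 further: 0 = wells with 2.5 mM tranylcypromine and 1 = vehicle-only wells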
E coli WT exp – E. coli BW25113 growth inhibition, expanded screen | OD600 absorbance | growth inhibition, % at 100 µM | 98,000 compounds, 0.15% hits | AID 710;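 active means growth inhibition above about 50% at one test dose, limit read from the data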;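 further: growth measured after 20 h incubation at 37 °C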
CYP2C19 inhib – human CYP2C19 inhibition | P33261 | CYP2C19 Supersomes, luciferin-H EGE luminescence, 30 min | inhibition, % at 5 µM | 96,000 compounds, 21% hits | AID 778;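 active means CYP2C19 inhibition above a set limit at 5 µM in the primary screen, cut at about 50% in these data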;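 further: plate controls were negative control wells for no effect and 2.5 mM tranylcypromine positive control for full effect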
CYP2C9 activ – increases human cytochrome P450 2C9 activity. P11712. recombinant CYP2C9, luciferin-H conversion, luminescence; stronger effect = higher value; factor 1 = untreated enzyme, 0 = blocked. activation factor at 5 µM. 96,000 compounds, 1.4% hits. AID 1024;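 active means activation factor of 2 or more for CYP2C9 at a 5 µM dose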;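 further: 0 = sulfaphenazole-blocked wells and 1 = vehicle-only wells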
Target sequence (P11712 whole entry, looked up): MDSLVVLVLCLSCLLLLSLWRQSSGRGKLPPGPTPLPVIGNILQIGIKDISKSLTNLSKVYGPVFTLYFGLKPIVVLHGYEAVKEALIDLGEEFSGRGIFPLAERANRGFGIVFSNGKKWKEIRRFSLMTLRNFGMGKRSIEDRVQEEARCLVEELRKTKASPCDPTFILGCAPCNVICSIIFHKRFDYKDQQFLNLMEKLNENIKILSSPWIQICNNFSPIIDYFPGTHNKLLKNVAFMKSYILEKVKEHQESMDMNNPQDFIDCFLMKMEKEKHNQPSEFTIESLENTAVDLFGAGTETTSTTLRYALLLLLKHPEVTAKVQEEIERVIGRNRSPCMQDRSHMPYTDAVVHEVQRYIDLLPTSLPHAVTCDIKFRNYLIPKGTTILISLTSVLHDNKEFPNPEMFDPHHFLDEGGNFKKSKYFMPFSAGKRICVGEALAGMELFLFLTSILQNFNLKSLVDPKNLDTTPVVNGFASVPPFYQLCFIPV
CYP2C9 inhib – human CYP2C9 inhibition; P11712; CYP2C9 Supersomes, luciferin-H conversion, luminescence; inhibition, % at 5 µM; 96,000 compounds, 20% hits; AID 777;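 active means blocking of liver enzyme CYP2C9 beyond about 50% at 5 µM, limit read from the data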
tolC growth inh – E. coli tolC mutant growth inhibition; E. coli BW25113 tolC mutant growth, OD615; growth inhibition, % at 10 µM (by protocol); 65,000 compounds, 2.2% hits; AID 573;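 active means growth inhibition at or above a cutoff equal to the mean over every tested compound plus 3 SD, cut at about 60% in these data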;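 further: growth measured after 20 h incubation at 37 °C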
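Assay system: tolC-deleted E. coli BW25113. Medium: kanamycin-containing LB broth (50 µg/mL). Dosing: 10 µM final, single dose. Timing: bacterial growth with compound for 20 h at 37 °C. Detection: A615 absorbance measurement. Read-out basis: growth inhibition in percent.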
The depositor's hits bear a star; · = no result given.

SMILES | CYP2C19 activ | E coli WT exp | CYP2C19 inhib | CYP2C9 activ | CYP2C9 inhib | tolC growth inh
O=C1CCCc2c1cc(C(=O)NCCCN1CCOCC1)c(=O)n2-c1ccc(Cl)cc1 | 0.9 | 4.0 | 7.5 | 1 | 3.6 | -14.7
CC(=O)N(CN1C(=O)c2ccccc2C1=O)c1cccc(C)c1 | 0 | -3.0 | 96.6* | 0.7 | 26.3 | -21.6
Cn1c(SCc2nn[nH]n2)nc2c1c(=O)n(Cc1ccccc1Cl)c(=O)n2C | 1 | -4.0 | -3.5 | 0.5 | 54.6* | 3.3
Cc1ccc(CC(=O)Nc2cccc(C)n2)cc1 | 0.3 | 8.0 | 74.5* | 0.8 | 22.8 | -2.5
Cc1[nH]c(=O)[nH]c(=O)c1S(=O)(=O)N(C)Cc1ccccc1 | 1 | 0.0 | -0.2 | 0.9 | 7.0 | -12.7
CC(=O)Nc1nnc(-c2ccc3c(c2)CCCC3)o1 | 0.8 | 4.0 | 17.8 | 1 | -1.3 | 1.6
COC1(OC)N=C(N)C2(C#N)C(c3ccc(F)cc3)C12C#N (stereo not given) | 0.5 | -2.0 | 51.7* | 0.9 | 9.8 | 3.7
CC(C)c1ncc(C(O)c2cccc3ccccc23)n1C (stereo not given) | 1 | 9.0 | 2.5 | 1 | 1.4 | -0.9
CCOC(=O)c1c(C)n(C)c2ccc(OC)c(NC(=O)CCN3CCSCC3)c12 | 0.8 | -6.0 | 21.6 | 0.6 | 44.2 | 7.5
O=C(NNC(=O)c1ccco1)c1cccc([N+](=O)[O-])c1 | 1 | -8.0 | -0.3 | 0.9 | 6.5 | ·
COCCNS(=O)(=O)c1ccc(-c2ccc(C)cc2)cc1 | 0.3 | -2.0 | 73.8* | 0.1 | 92.6* | ·
O=C(c1cccc(S(=O)(=O)N2CCOCC2)c1)N1CCCc2ccccc21 | 0.6 | -3.0 | 40.0 | 0.9 | 5.4 | 11.0
COC(=O)c1cc(C(=O)OC)cc(-n2c(C)cc(C(=O)CC#N)c2C)c1 | 0.7 | -9.0 | 33.8 | 0.3 | 69.3* | 14.6
C=CCOC(=O)C1=C(C)Nc2nnnn2C1c1cccs1 (stereo not given) | 0.6 | 11.0 | 44.6 | 0.7 | 28.4 | ·
Cc1cc(C)cc(N(C(C)C(=O)N2CCCCC2)S(C)(=O)=O)c1 (stereo not given) | 1.1 | 3.0 | -5.4 | 1.3 | -30.9 | -6.0
Cc1cc(C)n(Cc2ccc(NC(=O)c3c([N+](=O)[O-])c(C)nn3C)cc2)n1 | 1.1 | 9.0 | -9.0 | 0.7 | 28.8 | ·
CCCCC(=O)Nc1ccc(NC(=O)c2cc(OC)c(OC)c(OC)c2)cn1 | 0.9 | -5.0 | 11.9 | 0.8 | 24.4 | -14.4
Cn1cccc1Cc1nnc(SCC(=O)N2CCN(c3ccccc3)CC2)n1-c1ccc(F)cc1 | 0.9 | 6.0 | 8.7 | 0.9 | 12.4 | 5.0
C/C(=C\c1ccccc1)C(=O)Nc1cc(C)on1 | 0.9 | 4.0 | 6.4 | 0.8 | 21.2 | ·
COc1ccc(C(=O)CSc2nc(SC)ns2)cc1OC | 0.4 | -2.0 | 62.0* | 1 | -1.5 | 0.7
O=C(NCc1cccs1)C1CCN(S(=O)(=O)N2CCCC2)CC1 | 1 | 9.0 | -2.8 | 1.1 | -7.1 | -12.0
O=C(NC1=NCCS1)C1Cc2ccccc2CN1C(=O)c1ccccc1 (stereo not given) | 0.2 | 2.0 | 78.9* | 0.6 | 41.6 | 17.2
CCCc1nn(-c2cc(Cl)ccc2OC)c2c1C(=O)CC(C)(C)C2 | 0.4 | 4.0 | 62.8* | 0.3 | 66.3* | ·
Cc1ccc(S(=O)(=O)NCCCCCC(=O)Nc2nccs2)cc1 | 0.3 | 9.0 | 73.9* | 0.2 | 79.7* | 16.7
CC(C)(C)NC(=O)CN(C(=O)CS(=O)CC(=O)Nc1ccc(F)cc1)c1ccc(F)c(Cl)c1 (stereo not given) | 0.6 | -5.0 | 35.8 | 0.1 | 88.6* | 6.6
SMILES | CYP2C19 activ | E coli WT exp | CYP2C19 inhib | CYP2C9 activ | CYP2C9 inhib | tolC growth inh
CNS(=O)(=O)c1ccc(NC(=O)c2nc3nc(C)cc(C(F)F)n3n2)cc1 | 1 | 2.0 | 3.4 | 1.3 | -25.9 | ·
CCc1ccccc1NC(=O)/C(=C/c1ccco1)c1ccccc1 | 0.9 | -3.0 | 7.2 | 0.8 | 17.3 | ·
COc1ccc(NC(=O)C2Cc3ccccc3CN2C(=O)c2ccccc2)cn1 (stereo not given) | 0.9 | -2.0 | 12.4 | 0.8 | 19.3 | 4.2
COc1ccc(CNC(=O)COC(=O)c2n[nH]c3ccccc23)cc1OC | · | -11.0 | · | · | · | -4.6
C=CCN1C(=O)CSc2ccc(C(=O)NCCC3=CCCCC3)cc21 | 0.7 | -15.0 | 25.7 | 0.5 | 51.6* | ·
COCCCn1c(SCC(=O)NC2CCCC2)nnc1-c1ccco1 | 1.1 | -3.0 | -13.2 | 1.3 | -28.3 | -27.9
COC(=O)c1sccc1NC(=O)CSc1ccccc1NS(=O)(=O)c1ccccc1Cl | 1 | -22.0 | 3.6 | 0.1 | 86.7* | ·
O=C(CSc1nc2ccccc2nc1SCC(=O)N1CCOCC1)N1CCOCC1 | 1.1 | -2.0 | -14.0 | 0.9 | 10.8 | -4.2
CC(=O)Nc1cc(NC(=O)CCCC(=O)O)ccc1Cl | 1.2 | 7.0 | -18.5 | 1.2 | -19.0 | -17.3
C=CCn1c(-c2ccoc2)n[nH]c1=S | 1 | 6.0 | 4.6 | 1.1 | -10.4 | 4.9
O=C(CC(c1ccccc1)c1cc(Br)ccc1O)NCc1ccco1 (stereo not given) | 0 | 15.0 | 99.2* | 0 | 98.7* | 45.5
COc1ccc(N2CCN(C(=O)CSc3nnc4c(C)cc5ccc(C)c(C)c5n34)CC2)cc1 | 0.9 | 1.0 | 8.3 | 0.7 | 29.1 | ·
CO[C@@]1(NC(=O)Cc2cccs2)C(=O)N2C(C(=O)O)=C(COC(N)=O)CS[C@@H]21 | · | · | · | · | · | 100.0*
Cc1ccc(CSCCNC(=O)c2ccc(Cl)c(S(=O)(=O)N3CCOCC3)c2)cc1 | 0.4 | -18.0 | 61.6* | 0.2 | 81.0* | ·
COCCN(Cc1cc2cc3c(cc2[nH]c1=O)OCO3)C(=O)c1cccs1 | 0.7 | 3.0 | 34.2 | 0.9 | 5.1 | -9.9
COc1ccc(S(=O)(=O)N(C)CC(=O)Nc2ccccc2SC)cc1 | 0 | 1.0 | 98.0* | 1.1 | -6.6 | 22.9
Cn1cnnc1SCCn1c(N2CCCCC2)nc2c1c(=O)[nH]c(=O)n2C | 0.9 | -8.0 | 8.5 | 0.9 | 7.4 | -13.9
CCC(C)Cn1c(C)nc2ccccc21 (stereo not given) | 0.5 | 10.0 | 52.3* | 0.7 | 26.0 | 3.0
O=C(CCn1c(=S)[nH]c2ccccc2c1=O)N1CCN(c2ccccn2)CC1 | · | · | · | · | · | 6.7
CCC(N1CCOC1=O)S(=O)(=O)c1ccc(C)cc1 (stereo not given) | 1.3 | 2.0 | -29.6 | 1.2 | -16.5 | ·
COc1ccc(S(=O)(=O)N(C)CC(=O)NCCC2=CCCCC2)cc1C | 0.1 | -2.0 | 88.5* | 1.3 | -25.7 | ·
CC(C)CCNC(=O)CN(Cc1ccc2c(c1)OCO2)C(=O)Cn1nnc(-c2cccs2)n1 | 0.5 | -23.0 | 47.7 | 0.1 | 91.7* | 57.9
COc1ccc([N+](=O)[O-])cc1NCc1ccccc1C | 0.3 | 1.0 | 67.8* | 0.3 | 68.8* | ·
CC(C)OC(=O)C1C2C=CC3(CN(C(C)c4ccc(Br)cc4)C(=O)C13)O2 (stereo not given) | 0.2 | 9.0 | 83.0* | 0.7 | 30.5 | 1.0
CC(=O)c1c(C(C)=O)c(C)n(Cc2ccc3c(c2)OCO3)c1C | 0.2 | -3.0 | 75.4* | 0.5 | 54.6* | -7.9
O=C1C2C3C=CC(C3)C2C(=O)N1Cc1cccnc1 (stereo not given) | 1.1 | -1.0 | -6.1 | 1 | 2.6 | -11.0
COc1cccc(-c2nc3n(n2)C(c2cccs2)C(C(=O)Nc2cccnc2)=C(C)N3)c1 (stereo not given) | 0.2 | 12.0 | 77.0* | 0 | 98.7* | 9.9
CC1CCN(C2CC(=O)N(c3ccc(Br)cc3Br)C2=O)CC1 (stereo not given) | · | · | · | · | · | -0.8
